Ends that are not written are not given here.
How the values were obtained:
[1] = test system: bacterial colony count in CLP-induced septic mice; test: Bacterial count in peritoneal fluid and blood of CLP-operated mice; format: in vivo, mouse; details: 500 μg/kg i.v. 12 h after CLP, count at 24 h after CLP, n=10
Summary of the method: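 Polymicrobial sepsis was induced by cecal ligation and puncture (CLP). Mice received the test compound at 500 μg/kg i.v. 12 h after CLP, with untreated CLP mice as comparators. Bacterial loads in peritoneal fluid and blood were determined by counting colonies, with n = 10 per group. Data are mean ± SD from three independent experiments on different days, analysed by Mann-Whitney U test versus CLP only.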

[2] = Pharmacokinetic analysis, terminal elimination half-life after i.v. injection; format: in vivo; details: male ICR mice, i.v. 500 μg/kg
DLS assay = format: physicochemical; details: 2 mg/mL in 10 mM PBS, 20°C

PEG5K-KSLW: KSLW mono-PEGylated at the N-terminal amine with monomethoxy PEG-ALD, MW 5,000 Da ({mPEG 5 kDa}-KKVVFWVKFK)
Decrease of bacterial colony count in the blood [1]: 90%
Decrease of bacterial colony count in the peritoneal fluid [1]: 70%
In vivo half-life relative to that of KSLW [2]: > 10 fold
Percentage polydispersity (%Pd), DLS (DLS assay): 23.3%
Average hydrodynamic diameter (DLS) (DLS assay; filtered 0.22 μm, three repeats with 10 subruns): 4.2 nm
